Measured values as given in ChEMBL document CHEMBL1149444, “Discovery of imidazo[1,2-b][1,2,4]triazines as GABA(A) alpha2/3 subtype selective agonists for the treatment of anxiety” (J Med Chem, 2006).

How the values were obtained:
[1] = target: T1, GABA-A receptor; alpha-3/beta-3/gamma-2 (Homo sapiens) (UniProt P18507+P28472+P34903); test: Efficacy against recombinant human GABAA alpha3 receptor plus beta-3-gamma-2 expressed in L(tk-) cells by whole cell patch clamp method relative to chlordiazepoxide; format: functional, cell-based
Method in brief: (§1)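 Whole-cell patch clamp on L(tk-) cells stably expressing the receptor (alpha plus beta3gamma2). GABA applied at an EC20-equivalent concentration. Modulation of the current measured with increasing test concentrations. Efficacy expressed relative to the maximal chlordiazepoxide response (set at 1.00) or as a percentage.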

[2] = target: T2, GABA-A receptor; alpha-2/beta-3/gamma-2 (Homo sapiens, UniProt P18507+P28472+P47869); test: Displacement of [3H] Ro15-1788 from recombinant human GABAA alpha2 receptor plus beta-3-gamma-2 expressed in L(tk-) cells; format: cell-based
T2 sequence (P18507 whole entry): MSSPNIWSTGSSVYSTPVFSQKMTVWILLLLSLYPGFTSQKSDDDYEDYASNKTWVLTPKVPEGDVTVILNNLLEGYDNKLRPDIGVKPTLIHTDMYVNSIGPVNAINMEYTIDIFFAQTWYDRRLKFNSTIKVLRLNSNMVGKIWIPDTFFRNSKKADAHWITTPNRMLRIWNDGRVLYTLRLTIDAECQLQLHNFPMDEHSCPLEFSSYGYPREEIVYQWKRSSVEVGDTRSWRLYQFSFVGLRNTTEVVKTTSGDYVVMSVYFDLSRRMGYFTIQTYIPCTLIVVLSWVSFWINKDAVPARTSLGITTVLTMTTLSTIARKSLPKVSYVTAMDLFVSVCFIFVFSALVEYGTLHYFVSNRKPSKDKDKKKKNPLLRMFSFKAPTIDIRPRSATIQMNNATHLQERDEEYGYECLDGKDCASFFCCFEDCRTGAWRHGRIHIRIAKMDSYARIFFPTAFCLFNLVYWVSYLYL
T2 sequence (P28472 whole entry): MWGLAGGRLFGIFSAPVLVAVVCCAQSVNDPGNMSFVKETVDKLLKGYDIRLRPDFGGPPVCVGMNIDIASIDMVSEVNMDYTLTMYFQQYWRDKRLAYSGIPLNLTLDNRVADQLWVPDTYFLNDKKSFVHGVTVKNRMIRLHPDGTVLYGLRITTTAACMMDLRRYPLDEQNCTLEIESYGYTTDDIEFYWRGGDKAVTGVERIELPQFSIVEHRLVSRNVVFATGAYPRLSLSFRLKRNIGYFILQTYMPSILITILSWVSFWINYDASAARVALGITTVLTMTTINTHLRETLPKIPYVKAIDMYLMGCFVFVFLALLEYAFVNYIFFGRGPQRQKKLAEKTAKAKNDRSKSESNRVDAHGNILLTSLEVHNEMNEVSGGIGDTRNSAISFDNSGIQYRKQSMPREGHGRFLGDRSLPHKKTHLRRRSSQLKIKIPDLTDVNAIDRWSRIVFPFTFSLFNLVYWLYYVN
T2 sequence (P47869 whole entry): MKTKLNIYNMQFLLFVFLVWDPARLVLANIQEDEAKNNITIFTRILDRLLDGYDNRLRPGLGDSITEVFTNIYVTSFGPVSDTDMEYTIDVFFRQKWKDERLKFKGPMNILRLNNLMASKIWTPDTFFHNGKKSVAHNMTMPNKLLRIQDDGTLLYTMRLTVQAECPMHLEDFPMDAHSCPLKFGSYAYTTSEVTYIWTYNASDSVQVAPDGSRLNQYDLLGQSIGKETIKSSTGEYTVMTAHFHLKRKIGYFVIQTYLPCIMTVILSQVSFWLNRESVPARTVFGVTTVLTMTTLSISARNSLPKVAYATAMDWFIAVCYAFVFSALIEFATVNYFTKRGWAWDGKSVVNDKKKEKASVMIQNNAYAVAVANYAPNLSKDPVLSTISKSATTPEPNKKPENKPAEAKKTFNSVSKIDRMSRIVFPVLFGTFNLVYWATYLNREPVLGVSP

[3] = target: T3, GABA-A receptor; alpha-1/beta-3/gamma-2 (Homo sapiens) (UniProt P14867+P18507+P28472); test: Efficacy against recombinant human GABAA alpha-1 receptor plus beta3gamma2 expressed in L(tk-) cells by whole cell patch clamp method; format: functional, cell-based; method in brief: as §1
[4] = target: T3, GABA-A receptor; alpha-1/beta-3/gamma-2 (Homo sapiens); test: Efficacy against recombinant human GABAA alpha1 receptor plus beta3gamma2 expressed in L(tk-) cells by whole cell patch clamp method relative to chlordiazepoxide; format: functional, cell-based; method in brief: as §1
[5] = target: T4, GABA-A receptor; alpha-1/beta-3/gamma-2 (Homo sapiens, UniProt P14867+P18507+P28472); test: Displacement of [3H]Ro 15-1788 from recombinant human GABAA alpha-1 receptor plus beta3gamma2 expressed in L(tk-) cells; format: cell-based
T4 sequence (P14867 whole entry): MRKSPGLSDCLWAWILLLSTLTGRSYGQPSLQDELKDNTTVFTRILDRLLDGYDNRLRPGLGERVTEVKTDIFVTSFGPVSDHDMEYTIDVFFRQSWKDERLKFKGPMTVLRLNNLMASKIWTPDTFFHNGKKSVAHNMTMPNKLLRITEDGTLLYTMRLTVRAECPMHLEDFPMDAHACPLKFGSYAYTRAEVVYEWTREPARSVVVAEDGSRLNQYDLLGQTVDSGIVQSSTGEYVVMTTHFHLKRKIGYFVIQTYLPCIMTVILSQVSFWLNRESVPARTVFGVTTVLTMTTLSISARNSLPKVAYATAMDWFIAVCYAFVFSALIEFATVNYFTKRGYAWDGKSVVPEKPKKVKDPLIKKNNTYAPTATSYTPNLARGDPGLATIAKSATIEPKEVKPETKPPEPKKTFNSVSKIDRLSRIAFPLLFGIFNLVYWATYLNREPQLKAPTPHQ
T4 sequence (P18507 whole entry): T2 sequence (P18507 whole entry)
T4 sequence (P28472 whole entry): T2 sequence (P28472 whole entry)

[6] = target: T1, GABA-A receptor; alpha-3/beta-3/gamma-2 (Homo sapiens); test: Efficacy against recombinant human GABAA alpha-3 receptor plus beta3gamma2 expressed in L(tk-) cells by modulation of chloride ion flux relative to chlordiazepoxide; format: functional, cell-based
Method in brief: (§2)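 Same L(tk-) lines expressing beta3gamma2 with alpha1 or alpha3. 36Cl ion flux evoked by an EC20-equivalent concentration of GABA, measured in the presence of about 1000 x Ki of test compound. Efficacy expressed relative to the maximal chlordiazepoxide response (1.00). Mean of at least seven independent experiments.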

[7] = target: T3, GABA-A receptor; alpha-1/beta-3/gamma-2 (Homo sapiens); test: Efficacy against recombinant human GABAA alpha1 receptor plus beta-3-gamma-2 expressed in L(tk-) cells by modulation of chloride ion flux relative to chlordiazepoxide; format: functional, cell-based; method in brief: as §2
[8] = Half life in rat at 1 mg/kg, […] 1 mg/kg, po; format: ADME, organism-based; conditions: in vivo
Method in brief: (§3)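 Rat pharmacokinetics after dosing at 1 mg/kg iv and 1 mg/kg po. Plasma clearance in mL/min/kg, half-life in h and volume of distribution in L/kg.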

[9] = Plasma clearance in rat at 1 mg/kg, iv or 1 mg/kg, po; format: ADME, organism-based; method in brief: as §3
[10] = Volume of distribution in rat at 1 mg/kg, iv or 1 mg/kg, po; format: ADME, organism-based; conditions: in vivo, read-out: Vdss; method in brief: as §3
[11] = Oral bioavailability in rat at 1 mg/kg, iv or 1 mg/kg, po; format: ADME, organism-based; conditions: in vivo
Method in brief: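 Pharmacokinetics in rat, dog or rhesus after 1 mg/kg iv and 1 mg/kg po dosing. Plasma clearance (mL/min/kg), half-life (h), volume of distribution (L/kg) and oral bioavailability (%) were derived.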

Compound | Efficacy [1] [%] | Ki [2] [nM] | Efficacy [3] [%] | Efficacy [4] [%] | Ki [5] [nM] | Efficacy [6] [%] | Efficacy [7] [%] | half-life [8] [days] | clearance [9] [mL/min/kg] | Vd [10] [L/kg] | bioavailability [11] [%]
Cc1ccn2c(-c3cccc(-c4ccccc4C#N)c3)cnc2c1 | 55 | 3.7 | -10 |  |  |  |  |  |  |  | 
CN1C(=O)CN=C(c2ccccc2)c2cc(Cl)ccc21 | 80 |  |  | 93 |  |  |  |  |  |  | 
N#Cc1cc(F)ccc1-c1cc(-c2cnc3nc(C(F)(F)F)cnn23)ccc1F | -6 | 0.8 | -13 |  | 0.25 |  |  |  |  |  | 
CCO/N=C(\C)c1ccc2c(c1)ncn2-c1cccc(-c2cccnc2)c1 | 99 | 14 |  | 40 | 2 |  |  |  |  |  | 
N#Cc1cc(F)ccc1-c1cc(-c2cnc3nc(C(F)(F)F)ccn23)ccc1F | 25 | 0.73 |  | -3 |  |  |  |  |  |  | 
Cc1cnn2c(-c3cccc(-c4ccccc4C#N)c3)cnc2c1 |  | 19 |  |  | 13 | 26 | -20 |  |  |  | 
Cc1ccn2c(-c3cccc(-c4ccccc4C#N)c3)cnc2n1 | 69 | 0.4 |  | 7 | 0.4 |  |  |  |  |  | 
Cc1cnn2c(-c3cccc(-c4ccccc4C#N)c3)cnc2n1 | 34 | 1.2 | -21 |  | 1.5 |  |  |  |  |  | 
CC(C)(O)c1ccn2c(-c3ccc(F)c(-c4cccnc4)c3)cnc2n1 |  | 4 |  | 6 |  |  |  |  |  |  | 
CC(C)(O)c1cnn2c(-c3ccc(F)c(-c4ccc(F)cc4C#N)c3)cnc2n1 | 43 | 2.1 | -15 |  | 1.2 |  |  | 1.58 | 1.1 | 3.4 | 
CC(C)(O)c1cnn2c(-c3ccc(F)c(-c4c(F)cc(F)cc4C#N)c3)cnc2n1 | 37 | 1 |  | 0 | 0.15 |  |  | 2.88 | 1 | 5.8 | 64
